Results taken from ChEMBL document CHEMBL4433216, “Discovery of Stereospecific PARP-1 Inhibitor Isoindolinone NMS-P515” (ACS Med Chem Lett, 2019).
Converted amounts (≈) assume the structure as drawn.

Columns and labels:
[1] = molecular target: T1, Poly [ADP-ribose] polymerase 1 (Homo sapiens, UniProt P09874); assay: Inhibition of PARP1 in human HeLa cells assessed as reduction in H2O2-induced PAR formation incubated for 30 mins followed by H2O2 addition for 15 mins by immunocytochemistry analysis; assay type: cell-based
T1 sequence (P09874 whole entry, the tested form may be a part): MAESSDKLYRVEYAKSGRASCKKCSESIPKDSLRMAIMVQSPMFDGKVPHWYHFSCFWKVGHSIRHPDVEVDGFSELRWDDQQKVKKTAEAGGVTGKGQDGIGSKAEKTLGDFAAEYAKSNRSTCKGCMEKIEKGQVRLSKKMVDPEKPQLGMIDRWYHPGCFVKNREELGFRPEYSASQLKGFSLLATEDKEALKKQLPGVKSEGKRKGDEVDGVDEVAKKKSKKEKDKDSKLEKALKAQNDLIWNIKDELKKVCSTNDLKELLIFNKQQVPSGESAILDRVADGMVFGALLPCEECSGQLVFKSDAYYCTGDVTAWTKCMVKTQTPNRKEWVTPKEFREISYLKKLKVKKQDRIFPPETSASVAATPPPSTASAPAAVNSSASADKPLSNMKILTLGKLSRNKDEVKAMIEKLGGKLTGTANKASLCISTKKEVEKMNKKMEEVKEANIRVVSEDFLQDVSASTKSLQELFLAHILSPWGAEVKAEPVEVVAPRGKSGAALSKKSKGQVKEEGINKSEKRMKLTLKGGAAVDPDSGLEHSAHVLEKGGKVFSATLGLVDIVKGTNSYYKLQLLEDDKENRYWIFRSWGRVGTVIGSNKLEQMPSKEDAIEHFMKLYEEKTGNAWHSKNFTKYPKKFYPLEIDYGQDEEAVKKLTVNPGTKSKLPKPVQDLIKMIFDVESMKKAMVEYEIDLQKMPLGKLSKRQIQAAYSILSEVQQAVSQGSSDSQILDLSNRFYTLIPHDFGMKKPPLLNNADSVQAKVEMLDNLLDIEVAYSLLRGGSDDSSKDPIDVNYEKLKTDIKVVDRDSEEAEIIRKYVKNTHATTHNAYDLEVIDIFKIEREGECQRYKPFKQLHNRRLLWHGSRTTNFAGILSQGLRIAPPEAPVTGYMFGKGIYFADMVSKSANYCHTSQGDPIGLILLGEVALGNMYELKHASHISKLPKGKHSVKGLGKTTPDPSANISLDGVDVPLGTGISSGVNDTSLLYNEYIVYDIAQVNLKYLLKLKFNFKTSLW

[2] = molecular target: T1, Poly [ADP-ribose] polymerase 1; assay: Binding affinity to human recombinant His/GST-tagged PARP1 catalytic domain (655-end residues) by surface plasma resonance method
[3] = molecular target: T1, Poly [ADP-ribose] polymerase 1; assay: Displacement of fluorescent probe from human recombinant full length His-tagged PARP1 by fluorescent polarization assay
in vitro [4] = assay: in vitro; set-up: dose or concentration left out as unconfirmed; conditions: rat, hepatocytes
Cytochrome P450 2B6 = molecular target: T2, Cytochrome P450 2B6 (Homo sapiens, UniProt P20813); assay: Inhibition of CYP2B6 (unknown origin); assay type: ADME
T2 sequence (P20813 whole entry): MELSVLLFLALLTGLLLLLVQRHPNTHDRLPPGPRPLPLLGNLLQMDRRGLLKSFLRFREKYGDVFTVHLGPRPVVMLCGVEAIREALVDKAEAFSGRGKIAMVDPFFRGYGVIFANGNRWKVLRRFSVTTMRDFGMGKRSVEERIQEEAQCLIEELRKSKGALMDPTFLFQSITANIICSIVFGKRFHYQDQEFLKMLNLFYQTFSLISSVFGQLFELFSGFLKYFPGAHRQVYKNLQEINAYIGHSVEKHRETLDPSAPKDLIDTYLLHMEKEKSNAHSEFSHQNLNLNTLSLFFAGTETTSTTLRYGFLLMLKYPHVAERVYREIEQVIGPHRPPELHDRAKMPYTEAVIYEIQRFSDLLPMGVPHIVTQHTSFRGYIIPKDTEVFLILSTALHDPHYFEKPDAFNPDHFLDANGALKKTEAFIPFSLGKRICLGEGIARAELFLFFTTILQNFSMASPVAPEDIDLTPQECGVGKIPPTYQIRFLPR
How it was run: (§1)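 Screen of eight P450 cytochrome isoforms, with IC50 determined for each isoform.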

[5] = Permeability of the compound in pH 7.4 HBSS buffer assessed as percentage remained in membrane at 10 uM incubated for 4 hrs by LC-MS/MS based PAMPA method; assay type: ADME; conditions: pH 7.4, 4 h
[6] = Oral bioavailability in Balb Nu/Nu mouse at 10 mg/kg measured upto 24 hrs by HPLC-MS-MS analysis; assay type: ADME, organism-based; conditions: in vivo
How it was run: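 Oral PK in Harlan Nu/Nu mice, n = 3 per study, dosed per os at 10 mg/kg as a 0.5% methocel suspension. Bioavailability derived from oral versus iv exposure (AUC∞), with iv dosing in the same mouse strain.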

[7] = AUC (0 to infinity) in Balb Nu/Nu mouse at 10 mg/kg, iv measured upto 24 hrs by HPLC-MS-MS analysis; assay type: ADME, organism-based; set-up: dose 10 mg/kg, time infinity, route intravenous; conditions: in vivo
[8] = Cmax in Balb Nu/Nu mouse at 10 mg/kg, iv measured upto 24 hrs by HPLC-MS-MS analysis; assay type: ADME, organism-based; set-up: dose 10 mg/kg, route intravenous; conditions: in vivo
[9] = AUC (0 to infinity) in Balb Nu/Nu mouse at 10 mg/kg, po measured upto 24 hrs by HPLC-MS-MS analysis; assay type: ADME, organism-based; set-up: dose 10 mg/kg, route oral, time infinity; conditions: in vivo
Cytochrome P450 2D6 = Cytochrome P450 2D6 (Homo sapiens, UniProt P10635); assay: Inhibition of CYP2D6 (unknown origin); assay type: ADME; how it was run: as §1
Chain of Cytochrome P450 2D6 (P10635 whole entry): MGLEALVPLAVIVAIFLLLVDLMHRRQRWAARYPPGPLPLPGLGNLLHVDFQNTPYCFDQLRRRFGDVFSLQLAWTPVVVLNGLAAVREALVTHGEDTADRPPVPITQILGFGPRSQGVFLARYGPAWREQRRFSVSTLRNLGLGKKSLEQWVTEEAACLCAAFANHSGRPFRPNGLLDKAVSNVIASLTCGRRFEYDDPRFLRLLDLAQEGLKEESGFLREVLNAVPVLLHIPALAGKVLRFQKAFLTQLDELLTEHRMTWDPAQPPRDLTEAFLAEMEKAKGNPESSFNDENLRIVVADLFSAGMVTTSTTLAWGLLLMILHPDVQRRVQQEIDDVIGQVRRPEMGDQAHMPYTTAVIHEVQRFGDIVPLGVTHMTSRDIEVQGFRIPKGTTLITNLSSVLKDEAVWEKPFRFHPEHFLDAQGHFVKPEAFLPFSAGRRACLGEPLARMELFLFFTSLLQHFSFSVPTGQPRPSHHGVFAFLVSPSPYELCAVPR

[10] = Toxicity in human Capan1 cells xenografted Balb athymic Nu/Nu mouse assessed as maximum weight loss at 80 mg/kg, po qd administered for 12 days; assay type: organism-based; conditions: in vivo, 288 h
How it was run: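 BRCA-2 mutated Capan-1 pancreatic xenograft. The PARP-1 inhibitor was given orally as a methocel suspension at 80 mg/kg once daily for 12 days. Read-outs were maximal tumor growth inhibition and maximum body weight loss.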

in vitro [11] = assay: in vitro; set-up: dose or concentration left out as unconfirmed; conditions: human, liver microsomes
[12] = molecular target: T3, Poly [ADP-ribose] polymerase tankyrase-1 (Homo sapiens, UniProt O95271); assay: Displacement of fluorescent probe from human recombinant His-tagged TNKS1 catalytic domain (1091-1325 residues) by fluorescent polarization assay
T3 sequence (O95271 whole entry): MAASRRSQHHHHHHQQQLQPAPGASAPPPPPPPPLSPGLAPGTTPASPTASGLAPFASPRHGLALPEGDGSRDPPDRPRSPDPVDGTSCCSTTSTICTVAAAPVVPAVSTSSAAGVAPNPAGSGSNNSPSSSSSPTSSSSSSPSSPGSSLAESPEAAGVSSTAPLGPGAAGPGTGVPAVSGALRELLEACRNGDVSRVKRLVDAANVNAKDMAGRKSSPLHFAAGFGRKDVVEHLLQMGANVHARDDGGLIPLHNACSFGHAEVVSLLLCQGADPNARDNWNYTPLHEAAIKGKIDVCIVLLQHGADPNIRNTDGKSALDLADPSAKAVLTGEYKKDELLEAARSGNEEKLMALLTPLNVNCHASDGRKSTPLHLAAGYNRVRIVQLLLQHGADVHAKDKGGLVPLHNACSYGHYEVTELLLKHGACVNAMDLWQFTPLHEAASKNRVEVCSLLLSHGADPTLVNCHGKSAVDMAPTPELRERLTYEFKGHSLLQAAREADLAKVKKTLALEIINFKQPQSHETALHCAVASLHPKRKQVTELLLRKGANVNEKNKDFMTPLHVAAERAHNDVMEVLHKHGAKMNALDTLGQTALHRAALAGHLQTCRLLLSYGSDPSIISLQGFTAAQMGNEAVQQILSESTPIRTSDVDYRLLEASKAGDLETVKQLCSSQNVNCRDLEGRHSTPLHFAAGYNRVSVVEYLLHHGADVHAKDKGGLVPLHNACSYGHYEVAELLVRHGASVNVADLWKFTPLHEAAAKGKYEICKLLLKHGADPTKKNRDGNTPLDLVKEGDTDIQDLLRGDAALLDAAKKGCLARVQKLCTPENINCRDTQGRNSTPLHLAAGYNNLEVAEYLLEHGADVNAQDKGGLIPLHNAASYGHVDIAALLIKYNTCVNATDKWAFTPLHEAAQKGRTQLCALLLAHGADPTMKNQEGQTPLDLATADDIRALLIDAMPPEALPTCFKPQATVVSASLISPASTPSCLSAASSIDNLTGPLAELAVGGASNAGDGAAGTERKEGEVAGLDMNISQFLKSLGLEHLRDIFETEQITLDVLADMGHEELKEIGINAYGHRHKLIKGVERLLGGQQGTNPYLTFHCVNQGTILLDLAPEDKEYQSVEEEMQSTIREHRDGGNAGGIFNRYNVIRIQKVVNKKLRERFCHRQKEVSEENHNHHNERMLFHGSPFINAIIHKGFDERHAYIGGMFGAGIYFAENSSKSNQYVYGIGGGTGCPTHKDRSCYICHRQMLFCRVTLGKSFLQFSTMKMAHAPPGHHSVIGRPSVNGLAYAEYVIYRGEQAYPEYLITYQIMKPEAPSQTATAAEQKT
How it was run: (§2)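 Fluorescence polarization displacement assay measuring probe displacement from each ARTD enzyme. Results expressed as K_D.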

[13] = Half life in Balb Nu/Nu mouse at 10 mg/kg, iv measured upto 24 hrs by HPLC-MS-MS analysis; assay type: ADME, organism-based; conditions: in vivo
[14] = molecular target: T4, Protein mono-ADP-ribosyltransferase PARP3 (Homo sapiens, UniProt Q9Y6F1); assay: Displacement of fluorescent probe from human recombinant His/GST-tagged PARP3 by fluorescent polarization assay; how it was run: as §2
T4 sequence (Q9Y6F1 whole entry): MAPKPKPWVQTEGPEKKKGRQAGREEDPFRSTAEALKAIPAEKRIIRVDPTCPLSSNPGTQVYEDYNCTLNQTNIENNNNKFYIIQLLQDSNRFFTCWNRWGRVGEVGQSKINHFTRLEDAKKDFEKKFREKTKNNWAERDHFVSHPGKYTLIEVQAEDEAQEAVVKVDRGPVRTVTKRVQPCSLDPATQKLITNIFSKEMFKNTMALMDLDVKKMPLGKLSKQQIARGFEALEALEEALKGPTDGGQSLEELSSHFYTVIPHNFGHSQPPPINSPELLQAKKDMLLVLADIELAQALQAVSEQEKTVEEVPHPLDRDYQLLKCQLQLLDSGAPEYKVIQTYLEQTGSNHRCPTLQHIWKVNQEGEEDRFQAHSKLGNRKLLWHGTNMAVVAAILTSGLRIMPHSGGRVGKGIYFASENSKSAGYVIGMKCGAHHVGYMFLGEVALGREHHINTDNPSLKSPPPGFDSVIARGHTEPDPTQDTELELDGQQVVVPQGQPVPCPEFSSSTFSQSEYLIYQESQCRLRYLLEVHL

[15] = molecular target: Poly [ADP-ribose] polymerase 2 (Homo sapiens, UniProt Q9UGN5); assay: Displacement of fluorescent probe from human recombinant full length His-tagged PARP2 by fluorescent polarization assay; how it was run: as §2
Chain of Poly [ADP-ribose] polymerase 2 (Q9UGN5 whole entry): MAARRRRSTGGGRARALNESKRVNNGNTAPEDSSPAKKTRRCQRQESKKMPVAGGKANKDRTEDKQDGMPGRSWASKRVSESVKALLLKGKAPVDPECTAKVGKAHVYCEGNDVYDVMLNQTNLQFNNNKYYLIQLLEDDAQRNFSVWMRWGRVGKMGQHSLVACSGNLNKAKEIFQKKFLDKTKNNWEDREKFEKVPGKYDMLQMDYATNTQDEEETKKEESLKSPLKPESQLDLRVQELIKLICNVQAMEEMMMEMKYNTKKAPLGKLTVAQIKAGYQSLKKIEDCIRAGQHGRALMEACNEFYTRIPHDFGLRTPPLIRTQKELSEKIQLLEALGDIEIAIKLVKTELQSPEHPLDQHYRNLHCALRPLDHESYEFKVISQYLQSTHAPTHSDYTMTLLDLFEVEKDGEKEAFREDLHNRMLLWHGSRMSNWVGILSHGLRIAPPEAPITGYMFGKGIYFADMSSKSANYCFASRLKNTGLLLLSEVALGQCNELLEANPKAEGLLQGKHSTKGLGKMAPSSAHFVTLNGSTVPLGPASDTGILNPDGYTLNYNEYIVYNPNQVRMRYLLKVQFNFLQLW

[16] = Half life in Balb Nu/Nu mouse at 10 mg/kg, po measured upto 24 hrs by HPLC-MS-MS analysis; assay type: ADME, organism-based; conditions: in vivo
in vitro [17] = conditions: mouse, plasma
CAPAN-1 = assay: animal or person; conditions: Mus musculus, CAPAN-1, po, 288 h, read-out: GI
[18] = Solubility in pH 7 ammonium acetate buffer by LC-MS/MS analysis; assay type: physicochemical
[19] = Cmax in Balb Nu/Nu mouse at 10 mg/kg, po measured upto 24 hrs by HPLC-MS-MS analysis; assay type: ADME, organism-based; set-up: dose 10 mg/kg, route oral; conditions: in vivo
[20] = Toxicity in human Capan1 cells xenografted Balb athymic Nu/Nu mouse assessed as maximum body weight loss at 80 mg/kg, po qd administered for 12 days co-treated with 62.5 mg/kg, iv qd temozolomide for 5 days starting from day 3; conditions: in vivo
[21] = Permeability of the compound in pH 7.4 HBSS at 10 uM incubated for 4 hrs by LC-MS/MS based PAMPA method; assay type: ADME; conditions: read-out: permeability
in vivo = conditions: Balb Nu/Nu, mouse, iv, 5 mg/kg
[22] = Half life in Balb Nu/Nu mouse at 5 mg/kg, iv measured upto 24 hrs by HPLC-MS-MS analysis; assay type: ADME, organism-based; conditions: in vivo
[23] = Cmax in Balb Nu/Nu mouse at 5 mg/kg, iv measured upto 24 hrs by HPLC-MS-MS analysis; assay type: ADME, organism-based; set-up: dose 5 mg/kg, route intravenous; conditions: in vivo
[24] = AUC (0 to infinity) in Balb Nu/Nu mouse at 5 mg/kg, iv measured upto 24 hrs by HPLC-MS-MS analysis; assay type: ADME, organism-based; set-up: dose 5 mg/kg, time infinity, route intravenous; conditions: in vivo

Row | IC50 [1] [nM] | Kd [2] [nM] | Kd [3] [nM] | CLint scaled at 1.5 h (in vitro [4]) [mL/min/kg] | IC50 (Cytochrome P450 2B6) [nM] | permeability [5] [%] | bioavailability [6] [%] | AUC(0-inf) [9] [µM·h] | IC50 (Cytochrome P450 2D6) [nM] | CLint scaled at 0.5 h (in vitro [11]) [mL/min/kg] | Kd [12] [nM] | Kd [14] [nM] | Kd [15] [nM] | half-life [16] [h] | fraction unbound (in vitro [17]) | solubility [18] [µM] | Cmax [19] [nM] | Papp at 4 h, 10 µM [21] [×10⁻⁶ cm/s] | Compound | other results
1 | 162 | 1760 | 1320 |  |  |  |  |  |  |  |  |  |  |  |  |  |  |  | C[C@@H]1c2cccc(C(N)=O)c2C(=O)N1C1CCN(C2CCCCC2)CC1 | 
2 | 27 | 16 | < 30 | 5 | > 31000 | 0 | 78.3 | 4.9 | > 31000 | 5 | > 10000 | > 10000 | > 10000 | 2.6 | 0.13 | > 225 | 1400 | 27.3 | C[C@H]1c2cccc(C(N)=O)c2C(=O)N1C1CCN(C2CCCCC2)CC1 | AUC(0-inf) [7]: 8.2 µM·h; Cmax [8]: 4900 nM; Activity [10]: 6%; half-life [13]: 2.1 h; inhibition in vivo at 80 mg/kg (CAPAN-1): 48%; Activity [20]: 17%
3 | 50 |  | < 30 | 5 | 4900 | 8 | 100 | 13.5 | 600 | 5 | > 10000 | > 10000 | > 10000 | 3.1 | 0.05 | 140 (≈ 49.8 µg/mL) | 2500 | 39.4 | CC1c2cccc(C(N)=O)c2C(=O)N1C1CCN(C2CCCCC2)CC1 (racemic) | Vd at 24 h (in vivo): 3.6 L/kg; half-life [22]: 1.8 h; Cmax [23]: 2500 nM; AUC(0-inf) [24]: 6.3 µM·h
